This assay deals with Rattus norvegicus. The experiment in a line: Antiapoptotic activity against osteoblasts in ovariectomized Wistar rat at 0.1 mg/kg after 10 weeks. Type of assay: functional, organism-based. More on the design: dose 0.1 mg/kg. In short, it runs like this:
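After 10 weeks, lumbar vertebrae were removed. Apoptotic osteoblasts were detected by TUNEL staining (Klenow FragEL) in undecalcified, plastic-embedded sections. Values are means ± S.D.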

These results are taken from ChEMBL document CHEMBL1156469 (2007).

SMILES strings stand for the structures. The source made the active and inactive calls. No cut-off for these calls is given here.

As to `C[C@]12CC[C@@H]3c4ccc(O)cc4CC[C@H]3[C@@H]1CC[C@@H]2O`, the result was Active.
